LEDGF integ inh = blockers of LEDGF/p75-dependent integrase strand transfer – biochemical, TR-FRET, high throughput, primary screen; HIV-1 integrase (with human LEDGF/p75); TR-FRET IN-LEDGF/p75 DNA integration, Eu/Cy5; inhibition, % at 3.7 µM; 370,000 compounds, 0.64% hits;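 active = inhibition above the screen-wide mean plus 3 SD, cut at about 13% in these data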;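 also: signal is the Cy5 over europium emission ratio at 671 and 618 nm; 0% = plate median of compound wells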
TDP2 inh = human TDP2 enzyme inhibitors, primary screen, biochemical, epi absorbance, recombinant enzyme; T5PNP hydrolysis, p-nitrophenol absorbance 415 nm; Tyrosyl-DNA phosphodiesterase 2 (Homo sapiens), O95551; AID 720702, 2013; inhibition, % at 12.8 µM; 370,000 compounds, 0.34% hits;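 active = inhibition above the mean of all tested compounds plus 3 SD, set per campaign, cut at about 25% in these data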;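 also: 0% = DMSO with enzyme and 100% = buffer with substrate but no TDP2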
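Test system: Human TDP2 enzyme | Reagent: 5 mM T5PNP | Compound dosing: 12.8 µM single point, 1% DMSO | Incubation: Enzyme reaction with compound for 2 h at 37 °C | Technique: p-Nitrophenol epi absorbance | Read-out: % inhibition relative to enzyme-containing and enzyme-free wells | Benchmarks: High control without enzyme, low control DMSO plus TDP2 | Replicates: Singlicate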
UHRF1 MBD2 ctr = UHRF1 methylated DNA binding inhibitors, primary screen, counter-screen for MBD2 inhibitor project, biochemical, TR-FRET, human UHRF1, single concentration; E3 ubiquitin-protein ligase UHRF1 (Homo sapiens), Q96T88; UHRF1 binding to methylated oligo; inhibition, % at 4.4 µM; 370,000 compounds, 0.75% hits; AID 687016, 2013; in the data active = inhibition above about 21%;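 also: UHRF1 SRA domain binding a hemimethylated CpG hairpin DNA probe; 0% = median of test compound wells and 100% = reference inhibitor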
MBD2 inh = inhibitors of MBD2 binding to methylated DNA, primary screen, biochemical, TR-FRET, DNA-binding domain, human | Methyl-CpG-binding domain protein 2 (Homo sapiens), Q9UBB5 | MBD2 binding to methylated oligonucleotide | inhibition, % at 4.4 µM | 370,000 compounds, 0.31% hits | AID 686964, 2013; in the data active = inhibition above about 13%
SIAE primary = human SIAE inhibitors, primary screen, biochemical, fluorescence polarization, FP-Rh probe, 1536-well HTS. Sialate O-acetylesterase (Homo sapiens), Q9HAT2. SIAE FP-Rh probe binding. inhibition, % at 9.66 µM. 370,000 compounds, 0.69% hits. AID 1053197, 2014;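 active = inhibition above a cutoff: mean of compounds within the control limits plus 3 SD of those, cut at about 17% in these data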;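 also: 0% = plate median of compound wells and 100% = probe without SIAE protein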
Target sequence (Q9HAT2 whole entry, looked up): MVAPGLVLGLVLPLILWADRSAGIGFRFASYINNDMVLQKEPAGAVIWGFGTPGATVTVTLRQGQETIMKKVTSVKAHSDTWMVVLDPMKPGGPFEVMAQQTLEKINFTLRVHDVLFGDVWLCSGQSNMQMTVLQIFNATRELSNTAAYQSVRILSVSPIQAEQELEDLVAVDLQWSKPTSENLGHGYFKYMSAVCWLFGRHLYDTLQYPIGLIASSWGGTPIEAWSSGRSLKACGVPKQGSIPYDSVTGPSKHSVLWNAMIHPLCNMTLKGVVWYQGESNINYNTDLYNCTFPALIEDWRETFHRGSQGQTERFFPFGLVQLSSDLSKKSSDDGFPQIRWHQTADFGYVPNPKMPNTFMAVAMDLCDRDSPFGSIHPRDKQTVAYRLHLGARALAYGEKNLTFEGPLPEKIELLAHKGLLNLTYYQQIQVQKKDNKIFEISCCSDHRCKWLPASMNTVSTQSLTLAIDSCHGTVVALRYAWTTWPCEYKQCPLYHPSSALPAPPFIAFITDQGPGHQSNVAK
PRMT1 FP inh = PRMT1 methyltransferase inhibitors, primary screen, biochemical, fluorescence polarization. recombinant PRMT1, activity-based probe fluorescence polarization. Protein arginine N-methyltransferase 1 (Homo sapiens), Q99873. AID 652257, 2013. 370,000 compounds, 1.3% hits. inhibition, % at 2.79 µM;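 active = inhibition above about 21% made by adding two undisclosed values, limit read from the data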
IN multimer act = HIV-1 IN multimer formation enhancers, counter-screen for LEDGF/p75 integration inhibitor project, biochemical, TR-FRET. shares compounds with LEDGF integ inh. TR-FRET HIV-1 integrase multimerization. activation, % at 7.7 µM. 2,000 compounds, 17% hits. AID 1053131, 2014; in the data active = activation above about 8.9%
TR-FRET interf = TR-FRET optical interference artefacts, confirmation, artefact control for LEDGF/p75-dependent integration inhibitor project, biochemical, HIV-1 IN multimerization; shares compounds with LEDGF integ inh; AID 1053135, 2014; 2,000 tested, under 10 active; inhibition, % at 7.7 µM; TR-FRET optical interference counterscreen;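 active = inhibition above the mean over all tested compounds plus 3 SD, which no compound reached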;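 also: 0% = integrase with antibodies and DMSO and 100% = antibodies without integrase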
LEDGF integ conf = inhibitors of HIV-1 IN-LEDGF/p75 DNA integration, confirmation, biochemical, TR-FRET; shares compounds with LEDGF integ inh; TR-FRET LEDGF/p75-dependent HIV-1 integration; inhibition, % at 3.7 µM; 2,000 compounds, 36% hits; AID 1053136, 2014; in the data active = inhibition above about 14%
The depositor's hits bear a star; · = no result given. In the library only some 3.3% were active in any assay of this set; here they are far more common.

SMILES	LEDGF integ inh	TDP2 inh	UHRF1 MBD2 ctr	MBD2 inh	SIAE primary	PRMT1 FP inh	IN multimer act	TR-FRET interf	LEDGF integ conf
Cc1cc(O)c(Oc2cc(C)cc(O)c2O)c(O)c1	35*	3	1	0	5	38*	6	-31	33*
CN(C)C(=S)Nc1nc2ccccc2s1	17*	12	-2	-2	-3	5	1	-6	9
COc1ccc(-c2cc(=O)c3cccc(CC(=O)O)c3o2)cc1	3	5	-5	-1	-2	1	·	·	·
Cc1[nH]n(-c2ccccc2)c(=O)c1C(c1cccc([N+](=O)[O-])c1)c1c(C)[nH]n(-c2ccccc2)c1=O	27*	90*	16	-4	12	3	2	-10	3
Nc1[nH]c(C(=O)c2ccccc2)c(-c2cccc(C(F)(F)F)c2)c1C(=O)NCCc1c[nH]c2ccccc12	1	-1	-2	-3	13	0	·	·	·
CC1CCC/C(=C\Nc2ccc(O)cc2)C1=O (stereo not drawn)	3	8	-7	-5	16	15	·	·	·
Nn1c(SCC(=O)N2CCCCCC2)nnc1-c1ccncc1	26*	5	2	-1	3	-2	1	-3	1
C[C@@H]1COc2cc(Br)ccc2S(=O)(=O)N1Cc1cn(Cc2ccc(F)cc2)nn1	0	5	0	0	2	0	·	·	·
Cc1cccc(N/N=C/c2ccc(O)c(O)c2O)c1	70*	-11	7	7	-2	33*	9.1*	-46	29*
C[C@H](O)[C@@H]1CN2CCc3c([nH]c4cccc(-c5ccccc5)c34)[C@@H]2C[C@@H]1N(C)CC1CCCCC1	3	-1	0	-6	0	1	·	·	·
O=C(c1cn(-c2ccccc2)nc1-c1ccncc1)n1nnc2ccccc21	16*	6	-4	-4	-7	-2	1	-7	0
O=C(O)c1cccc2cccc(-c3c4ccc(=O)c(O)c-4oc4c(O)c(O)ccc34)c12	90*	19	92*	67*	36*	32*	71*	-356	93*
COC(=O)[C@]12C[C@H](CC(=O)NCC34CC5CC(CC(C5)C3)C4)C(=O)N(Cc3ccco3)C1=C[C@H](COCc1ccccc1)O[C@@H]2C	-4	-2	-2	-5	1	5	·	·	·
CCOc1ccc(C=NNc2ccc(S(=O)(=O)Nc3ccccc3C(=O)O)cc2[N+](=O)[O-])cc1	·	·	·	·	10	·	·	·	·
CC(=O)NC(C1C(=O)CC(C)(C)CC1=O)(C(F)(F)F)C(F)(F)F	-2	-9	-2	3	-2	-4	·	·	·
CN1CCCN(C(=O)C2CCN(c3ncnc4c3sc3cccc(F)c34)CC2)CC1	-2	1	0	4	-1	3	·	·	·
N#Cc1ccc(C(=O)N(Cc2ccccc2)c2ccccc2)cc1	14*	-5	0	-3	1	-5	-2	11	-4
COc1ccc(/C=N/Nc2nc(N)cc(Cl)n2)cc1OC	28*	0	-3	-2	-3	0	3	-13	-5
CCCCOc1ccc(C(=O)N/C(=C\c2ccc([N+](=O)[O-])cc2)C(=O)OCc2ccco2)cc1	21*	1	-2	7	-5	-1	0	-1	-2
COc1ccc(CCNC(=O)Cc2cccs2)cc1OC	22*	0	1	-4	-4	1	1	-3	4
C=CCON1C(=O)C(=O)N(OCC=C)[C@H]2CCCC[C@H]21	81*	-7	2	2	-3	5	5	-26	0
CCOc1ccccc1NC(=O)CN(c1ccc(OC)cc1)S(=O)(=O)c1c(C)noc1C	-1	-6	0	0	-3	0	·	·	·
COc1ccc(CCNC(=O)Cn2c(=O)oc3cc(Cl)ccc32)cc1OC	34*	4	-2	1	2	-2	0	1	-1
CCCCOc1ccccc1NC(=O)C=C(C)C	3	-14	1	-1	-9	-4	·	·	·
COc1ccc(N=C2NC(=O)/C(=C\C=C\c3ccco3)S2)cc1	23*	16	4	7	9	20	16*	-83	55*
SMILES	LEDGF integ inh	TDP2 inh	UHRF1 MBD2 ctr	MBD2 inh	SIAE primary	PRMT1 FP inh	IN multimer act	TR-FRET interf	LEDGF integ conf
O=C(NC1CCCCN(Cc2cccc(Cl)c2)C1=O)c1c(F)cccc1F (stereo not drawn)	-4	-2	-5	0	8	0	·	·	·
C[C@@]12C(=O)N(c3cccc(Cl)c3)C(=O)N1[C@@H]1c3ccccc3OC[C@@H]1[C@H]2c1ccccc1	34*	4	0	4	2	-2	1	-6	1
COc1ccc(-c2cc(NC(=O)Cc3c(C)[nH]c4ccccc34)ccc2Nc2cccnc2)cc1F	-2	-4	-3	-1	17	-1	·	·	·
CSc1nnc(-c2ccco2)c(-c2ccco2)n1	27*	23	18	0	14	59*	5	-26	45*
COc1ccc(S[C@]2(C(=O)N3CCN(c4ncccn4)CC3)CC(=O)N(C(=O)C3CC3)[C@@H]2c2ccc(OC)cc2)cc1	4	0	-2	-4	-3	-3	·	·	·
Cc1cc(/C=C\c2nc(O)c([N+](=O)[O-])c(=O)[nH]2)c(C)n1-c1ccccc1	29*	7	15	3	6	15	3	-14	7
Cc1ccc2c(c1)c(=O)c1c3n2CCN(C(=O)CCl)C3CC1 (stereo not drawn)	14*	21	-4	-9	6	10	15*	-54	49*
O=C1Nc2ccccc2/C1=N\N=C\c1ccc(O)c(O)c1	45*	-12	-2	-8	4	33*	37*	-132	81*

Assay outcomes from PubChem BioAssay.
